Measurements from different studies.
Protocols differ between the studies behind these lines.
Target: Serine/threonine-protein kinase pim-1 (PIM1, Homo sapiens, UniProt P11309)

| SMILES | effect on | method | tested at | remaining binding |
| --- | --- | --- | --- | --- |
| COc1ccnn2ncc(-c3ccnc(N(C)C)n3)c12 | binding |  | 1 µM | 74% |
| CNC(=O)[C@@H]1CC[C@@H](n2c(-c3ccc4cnccc4c3)nc3ccc(C(=O)NCc4cccc(C(N)=O)c4)cc32)C1 | binding | competition with immobilised ligand | 1 µM | 100% |
| C[C@@H]1CCN(c2nccc(-c3cnn4ncccc34)n2)C1 | binding |  | 1 µM | 84% |
| CCC(=N\O)/C(C)=C/c1ccc(F)cc1 | cell-free assay | competition with immobilised ligand | 1 µM | 85% |
| CN(C)c1nccc(-c2cnc3ncccn23)n1 | binding |  | 1 µM | 82% |
| Nc1cnc(N2CCc3cc(S(=O)(=O)Nc4c(F)cc(Cl)cc4F)cc(N4CCCC4=O)c32)nc1 | cell-free assay | competition with immobilised ligand | 1 µM | 88% |
| C[C@@H]1CN(c2ccc3ncc(-c4ccc5[nH]nc(C6CC6)c5c4)n3n2)C[C@H](C)O1 | binding | competition with immobilised ligand | 50 nM | 66% |
| O=C(NCCCN1CCOCC1)c1ccc(Nc2ncc(Cl)c(-c3ccc(Cl)s3)n2)cc1 | binding | competition with immobilised ligand | 1 µM | 100% |
| CN(C)c1nccc(-c2cnn3ncccc23)n1 | binding |  | 1 µM | 81% |
| Cc1cc(NC(=O)c2cccc(S(F)(F)(F)(F)F)c2)cc(-n2ccn3nc(-c4cccnc4)cc23)c1 | cell-free assay | competition with immobilised ligand | 1 µM | 95.6% |
| Cc1cnc(Nc2ccc(C(=O)N3CCC(N4CCCC4)CC3)cc2)nc1-c1cc2ccccc2s1 | binding | competition with immobilised ligand | 1 µM | 75% |
| CNC(=O)c1ccc(Nc2ncc(C(F)(F)F)c(NCc3nccnc3N(C)S(C)(=O)=O)n2)cc1 | cell-free assay | competition with immobilised ligand | 0.1 µM | 93% |
| CCN1CCN(Cc2ccc(C(=O)Nc3ccc(C)c(Oc4ccc5c(c4)CC(=O)N5)c3)cc2C(F)(F)F)CC1 | binding | competition with immobilised ligand | 1 µM | 100% |
| C[C@@H](c1ccc(-n2cnc3c(N)ncnc32)cc1)N1CCc2nn(C)c(Cc3ccccc3)c2C1=O | binding | competition with immobilised ligand | 0.1 µM | 97% |
| Nc1ncc2c(n1)-c1c([nH]c3ccc(C#CC4CC4)cc13)CCCC2 | binding | competition with immobilised ligand | 1 µM | 73% |
| CN(CCCC(F)(F)F)c1nccc(-c2cnn3ncccc23)n1 | binding |  | 1 µM | 98% |
| c1cncc(-c2cccc(Nc3nccc(NC4CCCCC4)n3)c2)c1 | binding | competition with immobilised ligand | 10 µM | 42% |
| CC(C)(C)c1ccc(-c2nc(CBr)nn2-c2cccc(O)c2)cc1 | cell-free assay | competition with immobilised ligand | 10 µM | 90% |
| O=C(c1ccc(Nc2ncc(Cl)c(-c3ccc(Cl)s3)n2)cc1)N1CCC(N2CCCC2)CC1 | binding | competition with immobilised ligand | 1 µM | 87% |
| O=C(NC[C@@H]1[C@H]2CN(C(=O)OCc3cc(C(F)(F)F)cc(C(F)(F)F)c3)C[C@@H]12)c1ccc2[nH]nnc2c1 | cell-free assay | competition with immobilised ligand | 1 µM | 98% |
| O=C(NCC1CCOCC1)c1n[nH]cc1NC(=O)c1c(F)cccc1F | binding | competition with immobilised ligand | 1 µM | 100% |
| COc1ncc2cc3ccccc3nc2c1C#N | cell-free assay | competition with immobilised ligand | 5 µM | 87% |
| N[C@@H]1CCN(c2nccc(-c3cnn4ncccc34)n2)C1 | binding |  | 1 µM | 100% |
| CC(=O)C1=C(C)N(c2cccc(C(F)(F)F)c2)C(=O)N[C@@H]1c1ccc(C#N)nc1 | cell-free assay | competition with immobilised ligand | 1 µM | 100% |
| CN(c1nccc(-c2cnn3ncccc23)n1)C1CC1 | binding |  | 1 µM | 100% |
| CNC(=O)Nc1ccc2c(c1)CC[C@@]21OC(=O)N(CC(=O)N(Cc2ccc(F)cc2)[C@@H](C)C(F)(F)F)C1=O | cell-free assay | competition with immobilised ligand | 1 µM | 100% |
